Only some compounds are listed: those with a hit (about 2.8% of all), similar ones and a draw of the others.
pPAFAH inh: inhibitors of human plasma PAF acetylhydrolase (pPAFAH) | Q13093 | recombinant pPAFAH, FP-rhodamine probe fluorescence polarization | inhibition, % at 3.39 µM | hit rate 1.5% among 330,000;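 active = inhibition above the mean inhibition across the screen plus 3 SD, cut at about 25% in these data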;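 note: inhibitors block binding of the rhodamine activity-based probe so polarization drops; 0% = enzyme with DMSO and 100% = wells lacking pPAFAH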
Target sequence (Q13093 whole entry, looked up): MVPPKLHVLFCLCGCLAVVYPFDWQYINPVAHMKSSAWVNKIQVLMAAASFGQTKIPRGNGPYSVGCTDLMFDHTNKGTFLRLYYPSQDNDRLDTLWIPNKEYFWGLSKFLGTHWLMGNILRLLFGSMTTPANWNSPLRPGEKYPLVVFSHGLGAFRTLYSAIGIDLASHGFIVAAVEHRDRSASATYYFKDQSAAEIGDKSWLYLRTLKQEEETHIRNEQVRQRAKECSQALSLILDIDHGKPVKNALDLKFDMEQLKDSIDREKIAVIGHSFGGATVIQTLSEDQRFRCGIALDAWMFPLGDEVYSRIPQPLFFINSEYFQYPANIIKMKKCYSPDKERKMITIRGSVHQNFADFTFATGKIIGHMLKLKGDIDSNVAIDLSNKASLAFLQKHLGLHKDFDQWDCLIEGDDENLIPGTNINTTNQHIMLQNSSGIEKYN
ABHD4 inh: inhibits mouse alpha/beta hydrolase domain 4; hit rate 0.54% among 370,000; purified mABHD4, FP-Rh probe fluorescence polarization; Q8VD66; inhibition, % at 8.92 µM;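 active = inhibition exceeding the mean over every tested compound plus 3 SD, cut at about 30% in these data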;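 note: 0% = plate median of compound wells and 100% = S159A mutant with DMSO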
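Test system: mABHD4 protein | Buffer or medium: HEPES pH 7.0 buffer, 150 mM NaCl, 0.01% Pluronic F-127 | Probe or stimulus: FP-Rh fluorescent activity-based probe, added after compound pre-incubation | Timing: Pre-incubation 45 min, probe exposure 60 min, at 25 °C | Technique: Fluorescence polarization, excitation 525 nm, emission 598 nm, BODIPY TMR filters | Repeats: Single well per compound (singlicate)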
PAFAH1B3 FP inh: inhibitors of human PAFAH1B3. Q15102. recombinant PAFAH1B3, FP-rhodamine probe, fluorescence polarization. inhibition, % at 3.39 µM. hit rate 0.28% among 340,000. AID 492972;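 active = inhibition above the screen-wide average of all tested compounds plus 3 SD, cut at about 25% in these data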;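 note: 0% = enzyme with DMSO only and 100% = wells lacking PAFAH1B3 protein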
PAFAH2 FP inh: inhibitors of human PAFAH2 | Q99487 | recombinant PAFAH2, FP-rhodamine activity probe, fluorescence polarization | inhibition, % at 3.39 µM | hit rate 0.99% among 340,000 | AID 492956;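 active = inhibition above the mean over all tested compounds plus 3 SD, cut at about 30% in these data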;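 note: inhibitors block probe labeling of enzyme so polarization drops; 0% = enzyme with DMSO and 100% = wells lacking PAFAH2 protein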
HTRA1 inhibitor: HTRA1 (human) protease inhibition; Q92743; recombinant HTRA1, FP-rhodamine activity-based probe, fluorescence polarization; inhibition, % at 5.96 µM; hit rate 0.5% among 340,000; AID 504803; in the data active = inhibition above about 36%;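 note: 0% = enzyme with DMSO and 100% = wells lacking enzyme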
PAFAH1B2 FP inh: inhibitors of human PAFAH1B2; hit rate 1.2% among 340,000; AID 492953; P68402; inhibition, % at 3.39 µM; recombinant PAFAH1B2, FP-rhodamine activity probe, fluorescence polarization;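 active = inhibition above the mean of all tested compounds plus 3 SD, cut at about 24% in these data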;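 note: 0% = enzyme with DMSO and 100% = wells lacking PAFAH1B2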
Target sequence (P68402 whole entry, looked up): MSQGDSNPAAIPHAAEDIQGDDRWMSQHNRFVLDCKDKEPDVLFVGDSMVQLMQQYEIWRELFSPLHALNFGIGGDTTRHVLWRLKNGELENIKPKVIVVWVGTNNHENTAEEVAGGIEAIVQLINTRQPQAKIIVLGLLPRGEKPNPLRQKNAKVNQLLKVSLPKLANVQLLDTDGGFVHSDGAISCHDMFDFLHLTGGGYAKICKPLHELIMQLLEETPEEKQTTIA
PAFAH2 FP conf: PAFAH2 (human) inhibition, confirmed; shares compounds with PAFAH2 FP inh; recombinant PAFAH2, FP-rhodamine activity probe, fluorescence polarization; inhibition, % at 3.39 µM; hit rate 65% among 2,300; AID 493030;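 active = mean inhibition over three repeats above a set limit taken from the earlier primary screen, cut at about 30% in these data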;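 note: inhibitor blocks binding of rhodamine activity probe so polarization falls; 0% = enzyme with DMSO and 100% = wells lacking PAFAH2 protein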
Starred values were filed as active, the others as inactive; nt = no result given.

SMILES | pPAFAH inh | ABHD4 inh | PAFAH1B3 FP inh | PAFAH2 FP inh | HTRA1 inhibitor | PAFAH1B2 FP inh | PAFAH2 FP conf
Cc1noc(C)c1COc1ccc(C(=O)OCC(=O)NC23CC4CC(CC(C4)C2)C3)cc1 | 11 | -3 | 7 | 81* | -38 | 2 | 80*
CCOc1ncccc1C(=O)OCC(=O)Nc1ccc(C)c(S(=O)(=O)N(C)C)c1 | 14 | -3 | -2 | 80* | -6 | 1 | 86*
COC(=O)C1CN(Cc2ccc(F)cc2)CCS(=O)(=O)N1Cc1ccc(F)cc1 (stereo unspecified) | nt | -1 | nt | nt | nt | nt | nt
COc1ccccc1Nc1cc2cc(Br)ccc2c(=O)[nH]1 | 16 | 11 | 25 | 13 | 0 | 6 | nt
CN(C)c1cccc(C(=O)OCC(=O)Nc2ccccc2Cl)c1 | 10 | -8 | -2 | 54* | -15 | 1 | 50*
O=C(COC(=O)C1=COCCO1)Nc1ccc([N+](=O)[O-])cc1C(F)(F)F | 6 | -7 | 6 | 32* | 4 | 4 | 19
CCOc1ccc(C2CC=C(C(=O)O)CN2S(=O)(=O)c2ccc(C)cc2)cc1 (stereo unspecified) | nt | 4 | nt | nt | nt | nt | nt
O=C(COC(=O)/C=C/c1ccco1)NCc1ccccc1Cl | 0 | -3 | 7 | 75* | -7 | 7 | 63*
O=C(CN1C(=O)C2(OCCCO2)c2ccccc21)NCc1ccc(F)cc1 | nt | 4 | nt | nt | nt | nt | nt
NC(=O)c1ccc(NC(=O)COC(=O)c2ccc3c(c2)OCO3)cc1 | 1 | -3 | -9 | 4 | -3 | 1 | nt
CCN(CC)S(=O)(=O)c1ccc(/C=C/C(=O)OCC(=O)Nc2cccnc2Cl)cc1 | 6 | -3 | 8 | 67* | 0 | 0 | 55*
Cc1ccc(C(=O)ONc2ccc(N=NC(=O)c3ccccc3O)cc2)cc1 | -6 | 14 | 10 | 45* | 24 | 6 | 22
N=c1c2c(-c3ccccc3)c(-c3ccccc3)n(CCc3ccccc3)c2ncn1C1CCC(O)CC1 (stereo unspecified) | nt | 7 | nt | nt | nt | nt | nt
Cc1c(Cl)cnc(NC(=O)COC(=O)c2ccc3c(c2)OCO3)c1Cl | 8 | 11 | 8 | 50* | 3 | 3 | 30*
CCCC1CCC2(CC1)CCC2OC(=O)Nc1c(OC)cccc1OC (stereo unspecified) | nt | -5 | nt | nt | nt | nt | nt
Cc1ccc(NC(=O)COC(=O)c2ccc(NC(=O)CC#N)cc2)cc1S(=O)(=O)N1CCOCC1 | -9 | -51 | -28 | 57* | -27 | -13 | 64*
COc1cccc(NC(=O)COC(=O)c2ccccc2F)c1 | 13 | 4 | 7 | 76* | 5 | -2 | 70*
O=C(Nc1ccccc1C(F)(F)F)OCCCN1CCC2(CCC(c3ccccc3)CC2)C1=O (stereo unspecified) | nt | -8 | nt | nt | nt | nt | nt
CC(C)[C@H]1Cn2nncc2Cn2c3ccccc3c(=O)n21 | nt | 0 | nt | nt | nt | nt | nt
O=C(COC(=O)c1cc(Br)ccc1O)Nc1ccc2c(c1)OCO2 | 5 | 5 | -1 | 37* | -2 | 2 | 18
COc1cccc(-c2cc(C(C)=O)c3n(c2=O)CCC3)c1OC | nt | 3 | nt | nt | nt | nt | nt
CCCCCCOC(=O)c1ccc(N)cc1 | 12 | 4 | -4 | 68* | -2 | 11 | 61*
CCCC1OC23CCCCC2C(C#N)(C(=N)O3)C1(C#N)C#N (stereo unspecified) | 13 | 10 | 21 | 30* | 12 | 15 | 0
COc1ccccc1NC(=O)CC1Nc2ccccc2NC1=O (stereo unspecified) | 9 | -9 | 9 | 86* | 8 | 5 | -1
COc1cc(OC)c(NS(=O)(=O)c2cc(C(=O)OCC(=O)NCC3CCCO3)ccc2OC)cc1Cl (stereo unspecified) | -3 | -4 | 14 | 71* | 3 | 9 | 52*
SMILES | pPAFAH inh | ABHD4 inh | PAFAH1B3 FP inh | PAFAH2 FP inh | HTRA1 inhibitor | PAFAH1B2 FP inh | PAFAH2 FP conf
O=C(CCc1ccccc1)N[C@H]1[C@H](OC(=O)c2ccc3ccccc3n2)CCC[C@@]12C(=O)N(Cc1ccccc1)c1ccccc12 | nt | -11 | nt | nt | nt | nt | nt
Cc1ccc(S(=O)(=O)N(C)C)cc1NC(=O)COC(=O)/C=C/c1ccc2c(c1)OCO2 | 3 | -2 | 0 | 57* | -5 | -2 | 47*
COc1ccccc1NS(=O)(=O)c1cc(NC(=O)C2CCC2)ccc1N1CCCCC1 | -23 | -12 | -6 | -20 | -10 | -5 | nt
CSCc1c(C(=O)OCC(=O)NC2CCCCC2)oc2ccccc12 | 14 | -2 | 4 | 57* | -1 | 0 | 60*
Cc1nc(N)sc1-c1csc(Nc2ccccn2)n1 | nt | 20 | 5 | 4 | 24 | 2 | nt
O=C(COC(=O)c1ccc2[nH]c3c(c2c1)CCCC3)Nc1ccccc1Cl | 3 | 3 | 8 | 32* | 1 | 1 | 23
COC(=O)[C@]12C[C@H](CC(=O)NCCc3ccccc3OC)C(=O)N(CCc3ccc(OC)c(OC)c3)C1=C[C@H](C(C)(C)C)O[C@@H]2C | nt | -8 | nt | nt | nt | nt | nt
COc1cc(/C=C/C(=O)OCC(=O)NCc2ccc(F)cc2)ccc1O | 9 | -3 | 5 | 69* | 0 | 4 | 56*
Cc1ccc(NC(=O)COC(=O)c2cccnc2Cl)cc1S(=O)(=O)N1CCOCC1 | 4 | 1 | -6 | 44* | 14 | 1 | 38*
O=c1oc(-c2ccc(F)cc2)nc2ccsc12 | -1 | 6 | 7 | 48* | -13 | -2 | 34*
O=C(NC1CCCCN(Cc2cccc(C(F)(F)F)c2)C1=O)c1ccc(COc2ccccc2)cc1 (stereo unspecified) | nt | -12 | nt | nt | nt | nt | nt
Cc1ccc(C(=O)NC(=S)N2CCN(c3ccc([N+](=O)[O-])cc3)CC2)cc1 | 2 | -13 | 3 | -6 | 0 | 1 | nt
CCCCCCSc1ccc(-c2nc3ccc(C)cn3c2NCCCC)cc1OC | nt | 9 | nt | nt | nt | nt | nt
O=C(Cc1ccc2c(c1)OCCO2)c1c(O)cc(O)cc1O | 11 | -11 | 5 | 4 | 0 | 8 | nt
COc1ccc(C(=O)OCC(=O)c2c(N)n(C)c(=O)n(C)c2=O)cc1OC | 5 | 4 | 6 | 5 | 3 | 5 | nt
O=C(O)CCc1[nH]c2ccccc2c1Sc1ccccc1 | 10 | 0 | 4 | 31* | 4 | 10 | 25
COc1cc(/C=C/C(=O)OCC(=O)N(C)Cc2ccccc2)ccc1O | 5 | 3 | 1 | 33* | -1 | 3 | 19
CCOc1cc(C(=O)OCC(=O)Nc2ccc(F)cc2Cl)ccc1OCC(=O)N1CCOCC1 | nt | -1 | -2 | 76* | -1 | 3 | 71*
COc1ccc(-c2cc(C(=O)N=Nc3c(O)[nH]c4ccccc34)[nH]n2)cc1 | nt | -8 | nt | nt | nt | nt | nt
COc1ccc(CCNC(=S)N2CCN(S(=O)(=O)c3ccc(C)cc3)CC2)cc1 | -5 | 10 | 3 | -2 | -2 | 1 | nt
Cc1cc(=O)n2[nH]c(C)c(-c3ccccc3)c2n1 | 5 | 1 | 8 | 3 | 0 | -1 | nt
CCCc1cc(=O)oc2c3c(cc(OCC(=O)N[C@@H](CSC)C(=O)O)c12)OC(C)(C)CC3 | nt | -2 | 3 | 34* | -1 | 10 | 28

High-throughput results: PubChem BioAssay, The Scripps Research Institute Molecular Screening Center
